Screening data (PubChem BioAssay)
Most compounds without a hit are left out; they make up all but 1.8% or so of the library.
TNAP inh no acc: blocks human TNAP activity with no phosphate acceptor present. P05186. purified TNAP, CDP-star luminescence, 30 min. inhibition, % at 20 µM. actives 0.26% (n = 200,000). AID 1012;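 active = tissue-nonspecific alkaline phosphatase inhibition above about 50% at 20 µM in the single-dose screen, limit read from the data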;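 note: 0% = DMSO negative control and 100% = EDTA positive control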
Target sequence (P05186 whole entry, looked up): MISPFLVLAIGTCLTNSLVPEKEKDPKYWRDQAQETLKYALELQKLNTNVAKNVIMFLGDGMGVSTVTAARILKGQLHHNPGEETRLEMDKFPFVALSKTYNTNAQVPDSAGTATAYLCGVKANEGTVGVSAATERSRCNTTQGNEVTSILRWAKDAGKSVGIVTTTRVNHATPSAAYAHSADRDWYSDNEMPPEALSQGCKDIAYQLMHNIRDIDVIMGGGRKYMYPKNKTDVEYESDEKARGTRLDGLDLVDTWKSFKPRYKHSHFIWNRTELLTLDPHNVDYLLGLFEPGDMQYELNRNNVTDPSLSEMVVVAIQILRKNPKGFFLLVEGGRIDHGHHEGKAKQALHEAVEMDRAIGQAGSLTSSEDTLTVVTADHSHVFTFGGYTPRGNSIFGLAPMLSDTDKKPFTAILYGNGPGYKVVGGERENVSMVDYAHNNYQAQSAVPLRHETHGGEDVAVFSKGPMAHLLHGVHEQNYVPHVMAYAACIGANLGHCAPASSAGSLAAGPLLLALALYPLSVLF
p47phox inh: inhibitors of human p47phox binding; P14598; p47phox/p22phox peptide binding, fluorescence polarization, 2 h; inhibition, % at 24.7 µM; actives 0.53% (n = 220,000); AID 1274;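 active = inhibition above about 30%, limit read from the data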;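 note: 0% = p47phox with labelled peptide and 100% = labelled peptide alone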
Autophagy HCS: alters autophagy in cells | MEF GFP-LC3 puncta imaging; test concentration mostly 10 µM | calls only at 10 µM (by protocol) | actives 0.98% (n = 190,000);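 active = percentage of spot-positive cells more than 3 SD above its plate mean, without a fluorescence outlier flag or 80% toxicity; inconclusive = no clear call, values can overlap the other calls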;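 note: spot-positive cell cutoff set from DMSO-treated cells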
TNAP inh hiacc: blocks human TNAP under high phosphate acceptor concentration | P05186 | purified TNAP, CDP-star luminescence, 1 M DEA | inhibition, % at 20 µM | actives 0.03% (n = 200,000);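 active = over 50% inhibition of tissue-nonspecific alkaline phosphatase at 20 µM in the single-dose screen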;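 note: plate controls were DMSO wells for no effect and EDTA-quenched wells as full inhibition for full effect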
TNAP act hiacc: TNAP (human) activation, high acceptor. purified TNAP, CDP-star luminescence, 1 M DEA, 30 min; stronger effect = higher value; 0 = EDTA background, 1 = DMSO-only activity. activation factor at 20 µM. 200,000 tested, under 10 active. AID 1136;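 active = activation factor at least 2 at 20 µM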
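system = human TNAP | amount = enzyme diluted 1/800 final | reagent = 100 µM CDP-star substrate | signal = luminescent substrate turnover signal | dosing = one dose, 20 µM | benchmarks = EDTA negative control, DMSO positive control | measure = activation factor | timing = 30 min reaction, room temperature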
Insulin prom up: MIN6 insulin promoter up-regulation; MIN6 insulin promoter-GFP reporter, high-content imaging; stronger effect = higher value; z-score at 5 µM; actives 0.3% (n = 190,000);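 active = z-score above 3 at 5 µM with at least 500 cells counted in the well; inconclusive = wells under 500 cells, flagged as cytotoxic or low count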
The depositor's hits bear a star; i = inactive; ? = inconclusive; . = no result given; + = active, no number.

SMILES	TNAP inh no acc	p47phox inh	Autophagy HCS	TNAP inh hiacc	TNAP act hiacc	Insulin prom up
CCOC(=O)CSC1=N/C(=C\c2ccc(OC)c(OC)c2)C(=O)N1C	1	-13	i	4	1	0.38
CC(=O)Nc1ccccc1C(=O)C(=O)Nc1cccc(Br)c1	-12	-1	i	-6	1.1	0.35
CC(C)(C)C(=O)NC1(C(F)(F)F)NC(=O)N(c2ccc(F)cc2)C1=O (stereo unspecified)	-6	-5	i	0	1	-0.06
COc1cc(OC)cc(C(=O)Nc2ccc(-c3nc4ccccc4o3)cc2)c1	-5	-17	+	-3	1	-1.6
COc1ccc(OC)c(-c2csc(NC(=O)c3ccc4c(c3)OCO4)n2)c1	-12	-42	i	-3	1	-1.1
COc1cc2c(cc1NC(=O)CN1CCN(S(=O)(=O)c3ccccc3F)CC1)oc1ccccc12	-7	-4	i	-2	1	3.6*
FC(F)Oc1ccc(NC(=S)NCC2COc3ccccc3O2)cc1 (stereo unspecified)	28	2	i	-2	1	-0.35
COc1ccc(CNC(=O)c2noc3c2CCCCC3)cc1	-10	-6	i	-6	1.1	-0.08
Clc1ccc(/C=N/NC2=Nc3cccc4cccc2c34)cc1	-12	-40	+	11	0.9	2.3
O=C(O)CSCCC(=O)Nc1ccc(F)cc1	-11	-9	+	-5	1	0.89
O=C(N=Nc1c(O)[nH]c2ccc(Cl)cc12)c1cc(-c2cccs2)nc2ccccc12	4	70*	i	-1	1	0.2
CCOc1cc(/C=C2\C(=O)N(CCc3ccc(OC)c(OC)c3)C(C)=C2C(=O)OC)ccc1O	12	53*	i	34	0.7	-0.28
COc1ccc(-c2cc(C(F)(F)F)c(C#N)c(SCC(=O)Nc3nc(C)co3)n2)cc1	-8	11	+	-3	1	-0.14
Cc1ccc(NC(=O)CN2C(=O)N/C(=C/c3ccc(C)s3)C2=O)cc1	-6	-151	+	2	1	1
C=CCSc1nc(C)c2cc(C)cc(C)c2n1	-5	-2	i	2	1	0.28
C=CCNC(=O)/C(C#N)=C\c1cc(Cl)c(O)c(OCC)c1	15	-13	i	16	0.8	-0.28
CCN(CC)CCNC(=O)c1ccc(NC(=O)c2ccc(F)cc2F)cc1	0	.	i	2	1	1.4
O=C(CS(=O)(=O)c1c[nH]c2ccccc12)N1CCCCCC1	-3	-5	i	3	1	-0.27
CCOc1ccccc1NC(=S)N1CCC(c2nc3ccccc3o2)CC1	-2	-19	i	0	1	0.12
C=CCSc1nccc(-c2nn(-c3ccc(C)cc3)ccc2=O)n1	-12	-19	+	-3	1	-0.42
N#C/C(=C\c1ccc(O)c(O)c1)C(=O)N1CCCC1	73*	-5	i	26	0.7	-0.27
Cc1ccc(-n2sc3ccccc3c2=O)cc1S(=O)(=O)N1CCCCC1	-5	85*	i	3	1	-0.44
CSc1nn2cc(CCN3CCOCC3)c(-c3ccc(F)cc3)nc2c1C#N	-2	1	+	0	1	0.12
N#CC(C(=O)NCCc1ccccc1)c1nc2ccccc2nc1N1CCCCC1 (stereo unspecified)	0	-7	i	8	0.9	-0.23
COc1ccc(-c2[nH]ncc2CN2CCC(OCc3cccnc3)CC2)c(F)c1	74*	2	i	-7	1.1	0.32
SMILES	TNAP inh no acc	p47phox inh	Autophagy HCS	TNAP inh hiacc	TNAP act hiacc	Insulin prom up
Cc1ccc(S(=O)(=O)Nc2ccc(O)c(Sc3ncn[nH]3)c2)cc1	74*	-10	i	-4	1	0.46
COc1ccc(/C=C/CN2CCCC(CCC(=O)NCc3ccc(F)c(F)c3)C2)cc1 (stereo unspecified)	-7	-20	i	-4	1	-0.3
C=CCn1c(=NC(=O)c2ccc(S(=O)(=O)N3CCc4ccccc4C3)cc2)sc2cc(S(N)(=O)=O)ccc21	-2	-12	i	-3	1	-0.39
O=C(Nc1cccc2ncccc12)c1ccc(-c2ccc(Br)cc2)o1	-10	-6	i	-3	1	-0.25
Cc1cccc(CN2CCN(C(=O)CCc3nnc(C4CCCCC4)o3)CC2)c1	-13	-12	i	-10	1.1	.
COc1cc(-c2nnc(SCC3(c4ccccc4)OCCO3)o2)cc(OC)c1OC	-8	4	i	-8	1.1	0.19
CCN1/C(=C/c2ccc3cc(C)cc(C)c3[n+]2CC)Sc2cc(C)ccc21	2	-35	?	23	0.8	?
CCOC(=O)CCC(=O)Nc1ccc(S(=O)(=O)N2CCC(C)CC2)cc1	-5	31*	i	0	1	0.09
COc1ccc(C(=O)N(CN2CCCC2=O)c2ccc(C)cc2)cc1	-4	-3	i	-10	1.1	3.4*
CCN(CC)CCNC(=O)c1cccc(NC(=O)C(=O)c2cc(Br)ccc2NC(C)=O)c1	-3	-6	+	-6	1.1	-2
CNC(=O)COC(=O)c1cc(-c2ccco2)nc2ccccc12	.	-2	.	.	.	-0.72
FC(F)(F)c1ccccc1NC(=S)NC1CCN(Cc2ccccc2)CC1	0	-1	+	-3	1	1.1
COc1ccc(CCn2c(SCC(=O)Nc3cc(C)on3)nc3ccsc3c2=O)cc1OC	11	49*	i	-1	1	-0.2
NS(=O)(=O)c1cccc(NC(=O)CSc2nc3ccccc3c(=O)n2CCCN2CCOCC2)c1	2	-2	+	5	1	0.17
O=C(CN1C(=O)c2ccccc2S1(=O)=O)NC(Nc1ccccc1F)C(Cl)(Cl)Cl (stereo unspecified)	14	-13	i	0	1	0.19
COc1ccccc1NC(=O)CSc1nnc(CCC(=O)Nc2ccccc2F)n1C	.	-3	.	.	.	0.62
Cc1cccc(CN2C(=O)N/C(=C/c3ccc(C)s3)C2=O)c1	-6	-20	+	-4	1	.
O=C(CSc1n[nH]c(-c2ccccc2)n1)c1ccc(O)c(O)c1	68*	-13	i	-2	1	-0.02
O=C(NCc1ccco1)C1CCCN(S(=O)(=O)c2cccc3cccnc23)C1 (stereo unspecified)	-9	-4	i	0	1	1.3
C/C(N)=C(/C#N)C(=O)COC(=O)c1ccc(NC(N)=O)cc1	.	-14	.	.	.	-0.91
c1ccc(C2CC(c3cccs3)=NN2c2ccccc2)cc1 (stereo unspecified)	.	-25	.	.	.	-0.75
CCCC(C(=O)NCc1ccco1)N(C(=O)CNS(=O)(=O)c1ccccc1)c1ccccc1OC (stereo unspecified)	-7	-5	i	-2	1	-0.12
CC(=O)NC(c1ccc(Cl)cc1)c1c(O)ccc2ccc(O)cc12 (stereo unspecified)	-7	-15	i	-5	1.1	11*
